Assay results: ChEMBL document CHEMBL1123011, “Isoxazoles with antipicornavirus activity” (1985)
In brackets after ≈: the same amount, converted by molar mass. Activity calls are given as the source filed them. No cut-off for these calls is given here.

Tested on: Poliovirus 2
Assay: Compound tested in vitro for anti-picornavirus activity against Poliovirus type-2
Assay type: functional
Settings: Enterovirus C
In short: (§1)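 Plaque-reduction assay on day-old HeLa (Ohio) monolayers at 90% confluence, infected with polio-2 at ca. 80 pfu/well. Adsorption was at least 1 h at 37 °C in 2% CO2. Cells were then overlaid in duplicate with drug in M-199/calf serum/agarose (Me2SO stock at 10 mg/mL, twofold dilutions) and held 3 days. Plaques were fixed with formaldehyde, stained with crystal violet and counted. MIC is the concentration giving 50% plaque reduction.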

| SMILES | MIC [µg/mL] |
| --- | --- |
| CCOC(=O)c1ccc(OCCCCCCc2cc(C)no2)cc1 | 0.8 (≈ 2.41 µM) |
| CCOC(=O)c1ccc(OCCCCCCc2c(CC)noc2CC)cc1 | 0.5 (≈ 1.34 µM) |
| COc1ccc(OCCCCCCc2cc(C)no2)c(Cl)c1 | 0.3 (≈ 0.926 µM) |
| CCc1noc(CC)c1CCCCCCOc1ccc(C(=O)OC)cc1Br | 2.2 (≈ 5.02 µM) |
| COc1ccc(OCCCCCc2cc(C)no2)c(Cl)c1 | 0.2 (≈ 0.646 µM) |
| CCc1noc(CC)c1CCCCCCOc1ccc(SC)cc1 | 0.6 (≈ 1.73 µM) |
| CCc1noc(CC)c1CCCCCCOc1ccc(C(=O)OC)cc1Cl | 0.61 (≈ 1.55 µM) |
| CCc1noc(CC)c1CCCCCCOc1c(Cl)cccc1Cl | 5.9 (≈ 15.9 µM) |
| CCOC(=O)c1ccc(OCCCCCc2cc(C)no2)cc1 | 0.6 (≈ 1.89 µM) |
| CCc1noc(CC)c1CCCCCCOc1ccc(OC)cc1C(=O)OC | 2.9 (≈ 7.45 µM) |

Tested on: not listed separately
Assay: Maximum testable level of compound was evaluated
Assay type: functional
Settings: not given
In short: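 In the HeLa (Ohio) plaque-overlay system, Me2SO-solubilized compound was twofold serially diluted into the agarose overlay. Uninfected cell controls were run alongside and cells were stained with crystal violet after 3 days. The maximum testable level was taken as the concentration below which no cytotoxic effects were seen.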

| SMILES | MTL [µg/mL] |
| --- | --- |
| Cc1cc(CCCCCCCOc2ccc(C(N)=O)cc2)on1 | 12.5 |
| CCc1noc(CC)c1CCCCCCOc1ccc(OC)cc1C(=O)O | 12.5 |
| CCOC(=O)c1ccc(OCCCCCCc2cc(C)no2)cc1 | 12.5 |
| CCc1noc(CC)c1CCCCCCOc1ccc2c(c1)OCO2 | 6.2 |
| Cc1ccc(OCCCCCCCc2cc(C)no2)c(Cl)c1 | 6.2 |
| CCOC(=O)c1ccc(OCCCCCCCCc2cc(C)no2)cc1 | 12.5 |
| CCOC(=O)c1cccc(OCCCCCCCc2cc(C)no2)c1 | 12.5 |
| COc1ccc(OCCCCCCCCc2cc(C)no2)c(Cl)c1 | 12.5 |
| Cc1cc(CCCCCCCOc2ccc(C(=O)NN)cc2)on1 | 12.5 |
| Cc1cc(CCCCCCCOc2ccc(Cl)cc2)on1 | 3.1 |
| CCOC(=O)c1ccc(OCCCCCCc2c(CC)noc2CC)cc1 | 6.2 |
| CCCOC(=O)c1ccc(OCCCCCCCc2cc(C)no2)cc1 | 25 |
| CCc1noc(CC)c1CCCCCCOc1ccc(Br)cc1 | 6 |
| CCc1noc(CC)c1CCCCCCOc1ccccc1C(F)(F)F | 6.2 |
| COc1ccc(OCCCCCCc2cc(C)no2)c(Cl)c1 | 12.5 |
| CCOC(=O)c1ccc(OCCCCc2cc(C)no2)cc1 | 6.2 |
| CCOC(=O)c1ccc(OCCCCCCCCc2c(CC)noc2CC)cc1 | 12.5 |
| CCc1noc(CC)c1CCCCCCOc1ccc(C(=O)OC)cc1Br | 12.5 |
| COc1ccc(OCCCCCc2cc(C)no2)c(Cl)c1 | 12.5 |
| CCc1noc(CC)c1CCCCCCOc1ccc(SC)cc1 | 12.5 |
| CCc1noc(CC)c1CCCCCCOc1ccc(C(=O)OC)cc1Cl | 1.6 |
| CCc1noc(CC)c1CCCCCCOc1c(Cl)cccc1Cl | 12 |
| CCOC(=O)c1ccc(OCCCCCc2cc(C)no2)cc1 | 12.5 |
| CCc1noc(CC)c1CCCCCCOc1ccc(OC)cc1C(=O)OC | 12 |

Tested on: rhinovirus A2
Assay: (§2) In vitro anti-picornavirus activity against Rhinovirus type-2.
Assay type: functional
Settings: Rhinovirus A
In short: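 HeLa (Ohio) monolayers (day-old, 90%) were infected at about 80 pfu/well and adsorbed at least 1 h at 33 °C in 2% CO2. After 3 days at 33 °C they were fixed with formaldehyde and stained with crystal violet.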

| SMILES | MIC [µg/mL] |
| --- | --- |
| Cc1ccc(OCCCCCCCc2cc(C)no2)c(Cl)c1 | 1.2 (≈ 3.73 µM) |
| CCOC(=O)c1ccc(OCCCCCCCCc2cc(C)no2)cc1 | 0.05 (≈ 0.139 µM) |
| CCOC(=O)c1cccc(OCCCCCCCc2cc(C)no2)c1 | 1.6 (≈ 4.63 µM) |
| COc1ccc(OCCCCCCCCc2cc(C)no2)c(Cl)c1 | 0.16 (≈ 0.455 µM) |
| Cc1cc(CCCCCCCOc2ccc(C(=O)NN)cc2)on1 | 0.64 (≈ 1.93 µM) |
| Cc1cc(CCCCCCCOc2ccc(Cl)cc2)on1 | 1.5 (≈ 4.87 µM) |
| CCCOC(=O)c1ccc(OCCCCCCCc2cc(C)no2)cc1 | 0.07 (≈ 0.195 µM) |
| CCOC(=O)c1ccc(OCCCCCCCCc2c(CC)noc2CC)cc1 | 0.4 (≈ 0.996 µM) |

Tested on: Poliovirus 2
Assay: Compound tested in vitro for anti-picornavirus activity against Poliovirus type-2; NA=Not Active
Assay type: functional, organism-based
Settings: not given
In short: as §1

| SMILES | MIC |
| --- | --- |
| CCc1noc(CC)c1CCCCCCOc1ccc(OC)cc1C(=O)O | inactive |
| CCc1noc(CC)c1CCCCCCOc1ccc2c(c1)OCO2 | inactive |
| CCc1noc(CC)c1CCCCCCOc1ccc(Br)cc1 | inactive |
| CCc1noc(CC)c1CCCCCCOc1ccccc1C(F)(F)F | inactive |
| CCOC(=O)c1ccc(OCCCCc2cc(C)no2)cc1 | inactive |

Tested on: rhinovirus A2
Assay: In vitro anti-picornavirus activity against Rhinovirus type-2; Not Active.
Assay type: functional, organism-based
Settings: not given
In short: (§3)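 HeLa (Ohio) monolayers (day-old, 90%) were infected at about 80 pfu/well and adsorbed at least 1 h at 33 °C in 2% CO2. After 3 days at 33 °C they were fixed with formaldehyde and stained with crystal violet. MIC was the concentration giving 50% fewer plaques.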

| SMILES | MIC |
| --- | --- |
| Cc1cc(CCCCCCCOc2ccc(C(N)=O)cc2)on1 | inactive |
| CCc1noc(CC)c1CCCCCCOc1ccc(OC)cc1C(=O)O | inactive |
| CCc1noc(CC)c1CCCCCCOc1ccc2c(c1)OCO2 | inactive |
| CCc1noc(CC)c1CCCCCCOc1ccc(Br)cc1 | inactive |
| CCc1noc(CC)c1CCCCCCOc1ccc(SC)cc1 | inactive |
| CCc1noc(CC)c1CCCCCCOc1ccc(OC)cc1C(=O)OC | inactive |

Tested on: Poliovirus 2
Assay: In vitro for anti-picornavirus activity against Poliovirus type-2; Not Active.
Assay type: functional, organism-based
Settings: not given
In short: as §1

| SMILES | MIC |
| --- | --- |
| Cc1cc(CCCCCCCOc2ccc(C(N)=O)cc2)on1 | inactive |
| CCOC(=O)c1ccc(OCCCCCCCCc2cc(C)no2)cc1 | inactive |
| CCOC(=O)c1cccc(OCCCCCCCc2cc(C)no2)c1 | inactive |
| Cc1cc(CCCCCCCOc2ccc(C(=O)NN)cc2)on1 | inactive |
| CCCOC(=O)c1ccc(OCCCCCCCc2cc(C)no2)cc1 | inactive |
| CCOC(=O)c1ccc(OCCCCCCCCc2c(CC)noc2CC)cc1 | inactive |

Tested on: rhinovirus A2
Assay: as §2
Assay type: functional
Settings: Rhinovirus A
In short: as §3

| SMILES | MIC [µg/mL] |
| --- | --- |
| CCOC(=O)c1ccc(OCCCCCCc2cc(C)no2)cc1 | 0.01 (≈ 0.0302 µM) |
| CCOC(=O)c1ccc(OCCCCCCc2c(CC)noc2CC)cc1 | 0.1 (≈ 0.268 µM) |
| CCc1noc(CC)c1CCCCCCOc1ccccc1C(F)(F)F | 3.1 (≈ 8.39 µM) |
| COc1ccc(OCCCCCCc2cc(C)no2)c(Cl)c1 | 0.8 (≈ 2.47 µM) |
| CCOC(=O)c1ccc(OCCCCc2cc(C)no2)cc1 | 3.1 (≈ 10.2 µM) |
| CCc1noc(CC)c1CCCCCCOc1ccc(C(=O)OC)cc1Br | 0.4 (≈ 0.912 µM) |
| COc1ccc(OCCCCCc2cc(C)no2)c(Cl)c1 | 0.4 (≈ 1.29 µM) |
| CCc1noc(CC)c1CCCCCCOc1ccc(C(=O)OC)cc1Cl | 0.4 (≈ 1.02 µM) |
| CCc1noc(CC)c1CCCCCCOc1c(Cl)cccc1Cl | 1.6 (≈ 4.32 µM) |
| CCOC(=O)c1ccc(OCCCCCc2cc(C)no2)cc1 | 0.015 (≈ 0.0473 µM) |

Tested on: Poliovirus 2
Assay: In vitro anti-picornavirus activity against Poliovirus type-2.
Assay type: functional
Settings: Enterovirus C

| SMILES | MIC [µg/mL] |
| --- | --- |
| Cc1ccc(OCCCCCCCc2cc(C)no2)c(Cl)c1 | 0.8 (≈ 2.49 µM) |
| COc1ccc(OCCCCCCCCc2cc(C)no2)c(Cl)c1 | 0.65 (≈ 1.85 µM) |
| Cc1cc(CCCCCCCOc2ccc(Cl)cc2)on1 | 0.3 (≈ 0.975 µM) |
